# Measured values: ChEMBL document CHEMBL1134569, “Synthesis and in vitro and in vivo antimalarial activity of new 4-anilinoquinolines” (J Med Chem, 2001)
# How the values were obtained:
# [1] = Cytotoxicity upon MRC-5 cells (diploid embryonic lung cell line) at 1 uM; assay type: cell-based, MRC5; conditions: human
# In short: (§1)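 MRC-5 human diploid embryonic lung cells seeded at 5000/well, washed after 24 h, then given 2-fold drug dilutions in RPMI + 5% FCS (final DMSO below 0.5%). Incubated at 37 °C, 5% CO₂, for 7 days. MTT read-out at 540 nm, scored as percent absorbance reduction versus untreated controls.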
# [2] = Cytotoxicity upon MRC-5 cells (diploid embryonic lung cell line) at 32 uM; assay type: cell-based, MRC5; conditions: human; in short: as §1
# [3] = Cytotoxicity upon MRC-5 cells (diploid embryonic lung cell line) at 8 uM; assay type: cell-based, MRC5; conditions: human; in short: as §1
# [4] = Cytotoxicity upon MPMs (mouse peritoneal macrophages) at 2 uM conc.; Toxic
# In short: (§2)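 Mouse peritoneal macrophages harvested 48 h after potato-starch stimulation and seeded at 30000 cells/well. After 24 h, washed and exposed to 2-fold drug dilutions in RPMI + 5% FCS (final DMSO below 0.5%) at 37 °C, 5% CO₂, for 7 days. Toxicity scored microscopically as toxic or not versus untreated controls.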
# [5] = Cytotoxicity upon MPMs (mouse peritoneal macrophages) at 32 uM; in short: as §2
# [6] = Cytotoxicity upon MPMs (mouse peritoneal macrophages) at 8 uM; in short: as §2
# Plasmodium falciparum [7] = experiment: Inhibitory activity against chloroquine-resistant Plasmodium falciparum FcB1R; assay type: functional, organism-based; conditions: Plasmodium falciparum
# [8] = Cytotoxicity upon MPMs (mouse peritoneal macrophages) at 3.1 uM conc.;NT=No Toxicity; in short: as §2
# [9] = Cytotoxicity upon MPMs (mouse peritoneal macrophages) at 6.3 uM; in short: as §2
# [10] = Cytotoxicity upon MRC-5 cells (diploid embryonic lung cell line) at 12.5 uM; assay type: cell-based, MRC5; conditions: human; in short: as §1
# [11] = Cytotoxicity upon MRC-5 cells (diploid embryonic lung cell line) at 3.1 uM; assay type: cell-based, MRC5; conditions: human; in short: as §1
# [12] = Cytotoxicity upon MRC-5 cells (diploid embryonic lung cell line) at 6.3 uM; assay type: cell-based, MRC5; conditions: human; in short: as §1
# [13] = Cytotoxicity upon MPMs (mouse peritoneal macrophages) at 12.5 uM conc.; Toxic; in short: as §2
# [14] = Cytotoxicity upon MPMs (mouse peritoneal macrophages) at 2 uM; in short: as §2
# [15] = Cytotoxicity upon MRC-5 cells (diploid embryonic lung cell line) at 25 uM conc.; assay type: cell-based, MRC5; conditions: human; in short: as §1
# [16] = Cytotoxicity upon MRC-5 cells (diploid embryonic lung cell line) at 1.6 uM conc.; assay type: cell-based, MRC5; conditions: human; in short: as §1
# [17] = Cytotoxicity upon MPMs (mouse peritoneal macrophages) at 12.5 uM conc.;NT=No Toxicity; in short: as §2
# Plasmodium falciparum [18] = experiment: Inhibitory activity against chloroquine-resistant Plasmodium falciparum K1; assay type: functional, organism-based
# Plasmodium falciparum [19] = experiment: Inhibitory activity against chloroquine-sensitive Plasmodium falciparum THAI
Structure (SMILES),cytotoxicity at 1 µM [1],cytotoxicity at 32 µM [2],cytotoxicity at 8 µM [3],Cytotoxicity [4],Cytotoxicity [5],Cytotoxicity [6],IC50 (Plasmodium falciparum [7]),NT [8],NT [9],cytotoxicity at 12.5 µM [10],cytotoxicity at 3.1 µM [11],cytotoxicity at 6.3 µM [12],Cytotoxicity [13],NT [14],cytotoxicity at 25 µM [15],cytotoxicity at 1.6 µM [16],NT [17],IC50 (Plasmodium falciparum [18]),IC50 (Plasmodium falciparum [19])
CCN(CC)c1ccc(CN2CCN(Cc3cc(NC(=O)CN4CCCCC4)cc(Nc4ccnc5cc(Cl)ccc45)c3)CC2)cc1,100%,100%,100%,Toxic,Cytotoxicity upon MPMs at 32 uM,Cytotoxicity upon MPMs at 32 uM,11.9 nM,,,,,,,,,,,,
CCN(CC)Cc1cc(NC(=O)CN2CCCCC2)cc(Nc2ccnc3cc(Cl)ccc23)c1,0%,100%,100%,Toxic,Cytotoxicity upon MPMs at 32 uM,Cytotoxicity upon MPMs at 32 uM,8.2 nM,,,,,,,,,,,,
CC1CCN(CCCCCCCCCCCC(=O)Nc2cc(CO)cc(Nc3ccnc4cc(Cl)ccc34)c2)CC1,,,,,,,86 nM,Cytotoxicity upon MPMs at 6.3 uM,Cytotoxicity upon MPMs at 6.3 uM,100%,0%,0%,Toxic,,,,,,
O=C(CN1CCCCC1)Nc1cc(COC(=O)c2ccccc2)cc(Nc2ccnc3cc(Cl)ccc23)c1,,,,,,,75.5 nM,,Cytotoxicity upon MPMs at 2 uM,,,38%,Toxic,Cytotoxicity upon MPMs at 2 uM,66%,20%,,,
O=C(CN1CCCCC1)Nc1cc(COC(=O)CCCCCN2CCCCC2)cc(Nc2ccnc3cc(Cl)ccc23)c1,,,,,,,27.4 nM,,Cytotoxicity upon MPMs at 2 uM,,,81%,,Cytotoxicity upon MPMs at 2 uM,92%,0%,Cytotoxicity upon MPMs at 2 uM,,
O=C(CN1CCCCC1)Nc1cc(COC(=O)CCCCN2CCCC2)cc(Nc2ccnc3cc(Cl)ccc23)c1,,,,,,,23 nM,,Cytotoxicity upon MPMs at 2 uM,,,83%,,Cytotoxicity upon MPMs at 2 uM,82%,0%,Cytotoxicity upon MPMs at 2 uM,,
O=C(CO)Nc1cc(CO)cc(Nc2ccnc3cc(Cl)ccc23)c1,,,,,,,> 1000 nM,Cytotoxicity upon MPMs at 6.3 uM,Cytotoxicity upon MPMs at 6.3 uM,0%,0%,0%,,,,,Cytotoxicity upon MPMs at 6.3 uM,,
O=C(CN1CCCCC1)Nc1cc(CN2CCCCC2)cc(Nc2ccnc3cc(Cl)ccc23)c1,43%,100%,100%,Toxic,Cytotoxicity upon MPMs at 32 uM,Cytotoxicity upon MPMs at 32 uM,10.2 nM,,,,,,,,,,,8.1 nM,6.7 nM
CN1CCN(CCCCC(=O)OCc2cc(NC(=O)CN3CCCCC3)cc(Nc3ccnc4cc(Cl)ccc34)c2)CC1,,,,,,,65.1 nM,,Cytotoxicity upon MPMs at 2 uM,,,0%,,Cytotoxicity upon MPMs at 2 uM,97%,0%,Cytotoxicity upon MPMs at 2 uM,,
COc1ccc(CNCc2cc(NC(=O)CN3CCCCC3)cc(Nc3ccnc4cc(Cl)ccc34)c2)cc1,100%,100%,100%,Toxic,Cytotoxicity upon MPMs at 32 uM,Cytotoxicity upon MPMs at 32 uM,4.4 nM,,,,,,,,,,,,
O=C(CN1CCCCC1)Nc1cc(COC(=O)CCCCBr)cc(Nc2ccnc3cc(Cl)ccc23)c1,,,,,,,151 nM,,Cytotoxicity upon MPMs at 2 uM,,,0%,,Cytotoxicity upon MPMs at 2 uM,0%,0%,Cytotoxicity upon MPMs at 2 uM,,
O=C(C[n+]1ccccc1)Nc1cc(CO)cc(Nc2ccnc3cc(Cl)ccc23)c1.[Cl-],,,,,,,927 nM,Cytotoxicity upon MPMs at 6.3 uM,Cytotoxicity upon MPMs at 6.3 uM,0%,0%,0%,,,,,Cytotoxicity upon MPMs at 6.3 uM,,
CCN(CC)CC(=O)Nc1cc(CO)cc(Nc2ccnc3cc(Cl)ccc23)c1,,,,,,,41.6 nM,Cytotoxicity upon MPMs at 6.3 uM,Cytotoxicity upon MPMs at 6.3 uM,0%,0%,0%,Toxic,,,,,,
O=C(CNCc1ccccc1)Nc1cc(CO)cc(Nc2ccnc3cc(Cl)ccc23)c1,,,,,,,193 nM,Cytotoxicity upon MPMs at 6.3 uM,Cytotoxicity upon MPMs at 6.3 uM,0%,0%,0%,,,,,Cytotoxicity upon MPMs at 6.3 uM,,
Nc1cc(CO)cc(Nc2ccnc3cc(Cl)ccc23)c1,,,,,,,279 nM,Cytotoxicity upon MPMs at 2 uM,Cytotoxicity upon MPMs at 2 uM,0%,0%,0%,,Cytotoxicity upon MPMs at 2 uM,,0%,Cytotoxicity upon MPMs at 2 uM,,
O=C(CN1CCCCC1)Nc1cc(COC(=O)CCN2CCCCC2)cc(Nc2ccnc3cc(Cl)ccc23)c1,,,,,,,78.3 nM,,Cytotoxicity upon MPMs at 2 uM,,,0%,,Cytotoxicity upon MPMs at 2 uM,90%,0%,Cytotoxicity upon MPMs at 2 uM,,
O=C(Nc1cc(CO)cc(Nc2ccnc3cc(Cl)ccc23)c1)c1ccccc1,,,,,,,> 1000 nM,Cytotoxicity upon MPMs at 6.3 uM,Cytotoxicity upon MPMs at 6.3 uM,0%,0%,0%,,,,,Cytotoxicity upon MPMs at 6.3 uM,,
O=C(CCl)Nc1cc(CO)cc(Nc2ccnc3cc(Cl)ccc23)c1,,,,,,,> 1000 nM,Cytotoxicity upon MPMs at 6.3 uM,Cytotoxicity upon MPMs at 6.3 uM,92%,0%,0%,Toxic,,,,,,
O=C(CN1CCCCC1)Nc1cc(COC(=O)CN2CCCCC2)cc(Nc2ccnc3cc(Cl)ccc23)c1,,,,,,,54 nM,,,,,0%,,,93%,0%,,,
O=C(CN1CCCC1)Nc1cc(CO)cc(Nc2ccnc3cc(Cl)ccc23)c1,,,,,,,44 nM,Cytotoxicity upon MPMs at 6.3 uM,Cytotoxicity upon MPMs at 6.3 uM,0%,0%,0%,Toxic,,,,,,
O=C(CN1CCCCC1)Nc1cc(CNCc2ccc(Cl)cc2)cc(Nc2ccnc3cc(Cl)ccc23)c1,100%,100%,100%,Toxic,Cytotoxicity upon MPMs at 32 uM,Cytotoxicity upon MPMs at 32 uM,4.6 nM,,,,,,,,,,,,
CC1CCN(CCCCCC(=O)Nc2cc(CO)cc(Nc3ccnc4cc(Cl)ccc34)c2)CC1,,,,,,,304 nM,Cytotoxicity upon MPMs at 6.3 uM,Cytotoxicity upon MPMs at 6.3 uM,0%,0%,0%,,,,,Cytotoxicity upon MPMs at 6.3 uM,,
CCN(CC)CCCCC(=O)OCc1cc(NC(=O)CN2CCCCC2)cc(Nc2ccnc3cc(Cl)ccc23)c1,,,,,,,141 nM,,Cytotoxicity upon MPMs at 2 uM,,,13%,,Cytotoxicity upon MPMs at 2 uM,22%,0%,Cytotoxicity upon MPMs at 2 uM,,
O=C(CN1CCSC1)Nc1cc(CO)cc(Nc2ccnc3cc(Cl)ccc23)c1,,,,,,,588 nM,Cytotoxicity upon MPMs at 6.3 uM,Cytotoxicity upon MPMs at 6.3 uM,0%,0%,0%,,,,,Cytotoxicity upon MPMs at 6.3 uM,,
CC1CCN(CCCCC(=O)Nc2cc(CO)cc(Nc3ccnc4cc(Cl)ccc34)c2)CC1,,,,,,,465 nM,Cytotoxicity upon MPMs at 6.3 uM,Cytotoxicity upon MPMs at 6.3 uM,0%,0%,0%,,,,,Cytotoxicity upon MPMs at 6.3 uM,,
CC1CCN(CCC(=O)Nc2cc(CO)cc(Nc3ccnc4cc(Cl)ccc34)c2)CC1,,,,,,,136 nM,Cytotoxicity upon MPMs at 6.3 uM,Cytotoxicity upon MPMs at 6.3 uM,100%,0%,0%,Toxic,,,,,,
